Results taken from article PMC8520054 (Asian Journal of Pharmaceutical Sciences, 2021).

How the values were obtained:
[1] = Biocompatibility in AIA rats: blood cell counts and body weight; type: in vivo, SD rats; settings: compared to the normal group, n = 7
[2] = system: adjuvant-induced arthritis (AIA) rat model; test: In vivo therapeutic efficacy in adjuvant-induced arthritis; set-up: species or system SD rats; settings: AIA rats, i.v. 0.75 mg/kg peptide every day for one week, n = 7, vs PBS
Summary of the method: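 Adjuvant arthritis was induced in male SD rats by s.c. CFA into the paws on Day 1 and was largely established by Day 10. Groups of n = 7, plus healthy controls, received daily i.v. PBS, free peptide or nanoparticles (0.75 mg/kg peptide) for one week. Body weight, paw thickness and joint score were recorded daily. Each paw was graded 0–4 for erythema/swelling, giving a maximum of 16 per rat. Values are mean ± SD; groups were compared by Student's t-test.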

ankle joints of AIA rats = test: Joint histology; type: in vivo, SD rats; settings: i.v. 0.75 mg/kg peptide every day for one week
Summary of the method: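 CFA-induced arthritic SD rats received daily i.v. PBS, free peptide or nanoparticles (0.75 mg/kg peptide) for one week; healthy rats served as controls. Rats were sacrificed after 14 d. Ankle joints were fixed in 4% paraformaldehyde for 3 d, decalcified in 15% EDTA-2Na and sectioned. Sections were stained with HE, or immunostained with IL-17A and MPO antibodies plus secondary antibodies. n = 7.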

[3] = system: Th17 (CD4+IL-17+) and Treg (CD4+Foxp3+) cells; test: Flow cytometry of Th17 and Treg cells in draining lymph nodes of AIA rats; type: in vivo, SD rats; settings: Day 24, n = 7
Summary of the method: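 Arthritis induced in SD rats on Day 1 by subcutaneous paw injection of 50 µl CFA (10 mg/ml Mycobacterium tuberculosis). Groups (n = 7) given i.v. PBS, free peptide or peptide-loaded nanoparticles (0.75 mg/kg peptide) daily for one week; healthy rats as normal control. On Day 24, popliteal draining lymph nodes sieved (300-mesh) to single cells; CD4+IL-17+ and CD4+Foxp3+ subsets by flow cytometry; mean ± SD.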

[4] = system: TNF-α, IL-1β, IL-6, IL-17A in joint homogenates; test: Inflammatory cytokines in joint homogenates of AIA rats; type: in vivo, SD rats; settings: ELISA, i.v. 0.75 mg/kg peptide every day for one week, n = 7
Summary of the method: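 SD rats made arthritic on Day 1 by 50 µl CFA (10 mg/ml M. tuberculosis) injected s.c. into paws. Arthritic rats (n = 7/group) then dosed i.v. daily for one week with PBS, free peptide or nanoparticle formulation at 0.75 mg/kg peptide; untreated healthy rats as reference. After 14 d, joint tissues cut up and homogenised; TNF-α, IL-1β, IL-6, IL-17A quantified by ELISA; mean ± SD.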

AMVSEFLKQAWFIENEEQEYVQTVK [Ac2–26]
count of platelets (PLT) [1]: no significant difference | count of white blood cells (WBC) [1]: no significant difference | paw thickness [2]: limited reduction of the paw thickness | expression of IL-17A in joint tissues (immunohistochemistry) (ankle joints of AIA rats): clearly visible | expression of MPO in joint tissues (immunohistochemistry) (ankle joints of AIA rats): slightly attenuate the expression of MPO | pathological condition of ankle joints (HE staining) (ankle joints of AIA rats; n = 7): extensive inflammation infiltration, tissue damage and cartilage destruction | proportion of Treg cells in draining lymph nodes [3]: unable to increase the proportion of Treg | expression of IL-1β in joint homogenates [4]: unable to effectively decrease the inflammatory level | expression of IL-6 in joint homogenates [4]: unable to effectively decrease the inflammatory level | expression of IL-17A in joint homogenates [4]: unable to effectively decrease the inflammatory level | expression of TNF-α in joint homogenates [4]: unable to effectively decrease the inflammatory level
